According to ChEMBL document CHEMBL4715906, “Antileishmanial macrolides from ant-associated Streptomyces sp. ISID311” (Bioorg Med Chem, 2021):
Calls of active or inactive are those of the source. The calls are words filed in the database; no cut-off is given here.

Legend:
Escovopsis [1] = test: Antifungal activity against Escovopsis ICBG1251 at 100 ug measured after 21 days by ISP-2 agar based assay; format: functional; conditions: dose 100.0 µg, time 21.0 day
Method in brief: (§1)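 Agar plug challenge on ISP-2: the producing bacterium was grown alone at plate centre for 7 days, then each fungal strain was point-inoculated 3 cm from centre. 100 µg of compound or miconazole was applied directly at plate centre. Plates were monitored for 21 days at 28 °C, with two replicates per sample–fungus pair.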

Escovopsis [2] = test: Antifungal activity against Escovopsis ICBG740 at 100 ug measured after 21 days by ISP-2 agar based assay; format: functional; conditions: dose 100.0 µg, time 21.0 day; method in brief: as §1
Pseudomonas aeruginosa = test: Antibacterial activity against Pseudomonas aeruginosa Boston 41501 by agar-based assay; format: functional, organism-based
Escherichia coli = test: Antibacterial activity against Escherichia coli ATCC 25922 by agar-based assay; format: functional, organism-based
Escovopsis [3] = test: Antifungal activity against Escovopsis ICBG741 at 100 ug measured after 21 days by ISP-2 agar based assay; format: functional; conditions: dose 100.0 µg, time 21.0 day; method in brief: as §1
Trichoderma = test: Antifungal activity against Trichoderma ICBG1100 at 100 ug measured after 21 days by ISP-2 agar based assay; format: functional, organism-based; conditions: dose 100.0 µg, time 21.0 day; method in brief: as §1
Cunninghamella = test: Antifungal activity against Cunninghamella ICBG752 at 100 ug measured after 21 days by ISP-2 agar based assay; format: functional, organism-based; conditions: dose 100.0 µg, time 21.0 day; method in brief: as §1
Bacillus subtilis = test: Antibacterial activity against Bacillus subtilis NRS 231 by agar-based assay; format: functional, organism-based
[4] = Cytotoxicity against human THP1 cells assessed as growth inhibition after 120 hrs by Alamar blue dye based fluorometric analysis; format: cell-based; conditions: THP-1 cells
Method in brief: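 PMA-differentiated THP-1 cells (2×10^4/well, PMA 20 ng/mL, 72 h, 37 °C, 5% CO2) were exposed to serial dilutions for 120 h with a doxorubicin control. Alamar Blue was added for 3 h, read at ex 536/em 588 nm, and inhibition taken relative to untreated wells. IC50 was from a variable-slope fit; mean ± SD of 3 biological replicates.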

Escovopsis [5] = test: Antifungal activity against Escovopsis ICBG711 at 100 ug measured after 21 days by ISP-2 agar based assay; format: functional; conditions: dose 100.0 µg, time 21.0 day; method in brief: as §1
Leishmania donovani [6] = test: Antileishmanial activity against Leishmania donovani MHOM/ET/67/HU3 axenic promastigotes assessed as parasite growth inhibition after 72 hrs by resorufin dye based fluorometric analysis; format: functional, organism-based; conditions: MHOM/ET/67/HU3, 72 h
Method in brief: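 Axenic promastigotes, 1×10^5 per well in log phase, in M199 pH 7.4 with 10% heat-inactivated FCS at 28 °C. Ten 2-fold dilutions from 0.125 to 64 µM (10 mM DMSO stocks) were incubated for 72 h; miltefosine was the reference. Alamar Blue was added for 3 h, read at ex 536/em 588 nm, normalized to untreated wells, and IC50 obtained by variable-slope fit.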

Leishmania donovani [7] = test: Antileishmanial activity against Leishmania donovani MHOM/ET/67/HU3 amastigotes infected in human THP1 cells assessed as parasite growth inhibition after 120 hrs by giemsa staining based inverted microscopic analysis; format: functional, organism-based; conditions: MHOM/ET/67/HU3, THP-1, 120 h
Method in brief: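 THP-1 cells (2×10^4/well, RPMI-1640) were differentiated with PMA 20 ng/mL for 72 h at 37 °C, 5% CO2. They were infected with late-stage promastigotes (2×10^5/well) for 24 h, washed, then exposed to serial dilutions for 120 h with a miltefosine control. Cells were methanol-fixed and Giemsa-stained, and amastigotes per macrophage counted microscopically relative to untreated wells. IC50 was from a variable-slope fit.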

[8] = Selectivity index, ratio of CC50 for human THP1 cells to IC50 for antileishmanial activity against Leishmania donovani MHOM/ET/67/HU3 amastigotes infected in human THP1 cells after 120 hrs; format: toxicity, cell-based; conditions: read-out: Ratio CC50/IC50
Method in brief: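 Index computed as CC50 in PMA-differentiated THP-1 cells (120 h Alamar Blue read-out) divided by IC50 against intracellular amastigotes in THP-1 (120 h exposure, Giemsa count).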

Staphylococcus aureus = test: Antibacterial activity against methicillin-sensitive Staphylococcus aureus Wichita by agar-based assay; format: functional, organism-based

| Structure (SMILES) | Activity (Escovopsis [1]) | Activity (Escovopsis [2]) | Activity (Pseudomonas aeruginosa) | Activity (Escherichia coli) | Activity (Escovopsis [3]) | Activity (Trichoderma) | Activity (Cunninghamella) | Activity (Bacillus subtilis) | CC50 at 120 h [4] | Activity (Escovopsis [5]) | IC50 (Leishmania donovani [6]) | IC50 (Leishmania donovani [7]) | selectivity ratio at 120 h [8] | Activity (Staphylococcus aureus) |
| --- | --- | --- | --- | --- | --- | --- | --- | --- | --- | --- | --- | --- | --- | --- |
| CC[C@H](O[C@H]1C[C@@](C)(O)[C@H](O[C@H]2CC[C@H](OC(=O)[C@H](C)[C@H](O)c3ccc4c(c3)C(=O)C=C(C)C4=O)[C@@H](C)O2)[C@H](C)O1)[C@H](C)[C@H](O)[C@@H](C)[C@H](O)[C@H](C)[C@H]1OC(=O)/C=C/[C@H](C)[C@H](O)C[C@H](O)CCC[C@@H](O)CC[C@@H](C)[C@H](O)C(=O)[C@@]2(O)C[C@@H](O)C[C@@H](C[C@@H](O)C[C@H](O)C[C@H](O)CCC[C@H](O)/C=C/[C@@H]1C)O2 | Active | Active | inactive | inactive | Active | inactive | inactive | inactive | 11500 nM | Active | 118 nM | 2320 nM | 4.94 | inactive |
| COc1cccc2c1C(=O)c1c(O)c3c(c(O)c1C2=O)C[C@@](O)(C(=O)CO)C[C@@H]3O[C@H]1C[C@H](N)[C@H](O)[C@H](C)O1 [DOXORUBICIN] |  |  |  |  |  |  |  |  | 580 nM |  |  |  |  |  |
| CC[C@H](O[C@H]1C[C@@](C)(O)[C@H](O[C@H]2CC[C@H](OC(=O)[C@H](C)[C@H](O)c3ccc4c(c3)C(=O)C=C(C)C4=O)[C@@H](C)O2)[C@H](C)O1)[C@H](C)[C@H](O)[C@@H](C)[C@H](O)[C@H](C)[C@H]1OC(=O)/C=C/[C@H](C)[C@H](O)C[C@H](O)CCC[C@@H](O)CC[C@@H](C)[C@H](O)C(=O)[C@@]2(O)C[C@@H](O)C[C@@H](C[C@@H](O)C[C@H](O)C[C@H](O)CCC[C@H](O)[C@@H]3O[C@H]3[C@@H]1C)O2 | Active | Active | inactive | inactive | Active | inactive | inactive | inactive | 6400 nM | Active | 34 nM | 91 nM | 70.3 | inactive |
| CC[C@H](O[C@H]1C[C@@](C)(O)[C@H](O[C@H]2CC[C@H](OC(=O)[C@H](C)[C@H](O)c3ccc4c(c3)C(=O)C=C(C)C4=O)[C@@H](C)O2)[C@H](C)O1)[C@H](C)[C@H](O)[C@@H](C)[C@H](O)[C@H](C)[C@H]1OC(=O)/C=C/[C@H](C)[C@H](O)C[C@H](O)CCC[C@@H](O)CC[C@@H](C)[C@H](O)C(=O)[C@]2(O)O[C@H](C[C@@H](O)C[C@H](O)C[C@H](O)CCC[C@H](O)[C@@H]3O[C@H]3[C@@H]1C)C[C@H](O)[C@H]2O | Active | Active | inactive | inactive | Active | inactive | inactive | inactive | 6070 nM | Active | 46 nM | 73 nM | 83.2 | inactive |
| CCCCCCCCCCCCCCCCOP(=O)([O-])OCC[N+](C)(C)C [MILTEFOSINE] |  |  |  |  |  |  |  |  | 60700 nM |  | 4980 nM | 5330 nM | 11.4 |  |
